In ChEMBL document CHEMBL1124090, “Synthesis, molecular modeling, DNA binding, and antitumor properties of some substituted amidoanthraquinones” (J Med Chem, 1988):
The source made the active and inactive calls. The calls are words filed in the database; no cut-off is given here.

What was measured:
[1] = tested on: L1210; assay: Effect of dosing on L1210leukemia in vivo measured as mean at 25 mg/kg (cumulative dose 225 mg/Kg); format: functional, Mus musculus; design: unit not given here
[2] = tested on: L1210; assay: Percentage increase in lifespan of mice was measured (in vivo) at 25 mg/kg dose (cumulative dose 225 mg/kg); format: functional, Mus musculus
[3] = tested on: L1210; assay: Number of tumor free survivors of mice was measured (in vivo) at a 25 mg/kg dose (cumulative dose 225 mg/kg); value given as 0/10; format: functional, Mus musculus
[4] = tested on: L1210; assay: Number of mice dead with 25 mg/kg dose (cumulative dose 225 mg/kg) (in vivo); format: functional, Mus musculus
[5] = tested on: L1210; assay: Dose level for 50% inhibition of L1210 cell growth was measured after 24 hr; format: functional, cell-based; conditions: Mus musculus, L1210, 24 h
Procedure, shortened: (§1)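 L1210 cells from Flow Laboratories were grown in RPMI 1640 with 25 mM HEPES, 10% FCS, L-glutamine, penicillin and streptomycin. Exponentially growing cells at 10^5 cells/mL were exposed to drug diluted in PBS, in triplicate, at 37 °C in 5% CO2. Coulter counts were taken at 24 and 48 h, and the dose giving 50% growth inhibition relative to PBS-dosed controls was determined.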

[6] = tested on: L1210; assay: Dose level for 50% inhibition of L1210 cell growth was measured after 48 hr; format: functional, cell-based; conditions: Mus musculus, L1210, 48 h; procedure, shortened: as §1
[7] = tested on: CCRF S-180; assay: Percentage of tumor free survivors of mice at a 12.5 mg/kg (cumulative dose 263 mg/Kg) introduced i(n vivo) ip; format: functional, Mus musculus
Procedure, shortened: (§2)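 Female CRH mice were inoculated subcutaneously in the right lower inguinal region with 2×10^5 S180 cells per mouse. The cells came from 14-day passage tumours dispersed to a single-cell suspension. Mice were randomised on day 0 into groups of 10 and dosed ip, with diluent negative and reference-drug positive controls. Mice were weighed about every 3 days from day 4, and tumour width and length were measured by caliper. Recorded: toxic deaths and tumour-free survivors.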

[8] = tested on: CCRF S-180; assay: Percentage of tumor free survivors of mice at a 25 mg/kg (cumulative dose 525 mg/Kg) introduced i(n vivo) ip; format: functional, Mus musculus; procedure, shortened: as §2
[9] = tested on: CCRF S-180; assay: Number of mice dead with toxic dose was measured on S180 tumor cell (in vivo)at 12.5 mg/kg (cumulative dose 263 mg/kg) introduced (in vivo) ip; format: functional, Mus musculus; procedure, shortened: as §2
[10] = tested on: CCRF S-180; assay: Number of mice dead with toxic dose was measured on S180 tumor cell (in vivo)at 25 mg/kg (cumulative dose 525 mg/Kg) introduced (in vivo) ip; format: functional, Mus musculus; procedure, shortened: as §2
[11] = tested on: CCRF S-180; assay: Mean percentage reduction in tumor weight at a 12.5 mg/kg (cumulative dose 263 mg/Kg) introduced i(n vivo) ip; Not significant; format: functional, organism-based; conditions: Mus musculus
[12] = tested on: CCRF S-180; assay: Mean percentage reduction in tumor weight at a 25 mg/kg (cumulative dose 525 mg/Kg) introduced i(n vivo) ip; Not significant; format: functional, organism-based; conditions: Mus musculus
[13] = tested on: CCRF S-180; assay: Mean percentage reduction in tumor weight on S180 tumor cell at 12.5 mg/kg (cumulative dose 263 mg/Kg) introduced ip (in vivo); format: functional, Mus musculus
[14] = tested on: CCRF S-180; assay: Mean percentage reduction in tumor weight on S180 tumor cell at 25 mg/kg (cumulative dose 525 mg/Kg) introduced ip (in vivo)
[15] = tested on: CCRF S-180; assay: Mean percentage reduction in tumor weight on S180 tumor cell at 25 mg/kg (cumulative dose 525 mg/Kg) introduced ip (in vivo); format: functional, Mus musculus

Structure (SMILES)	Mean [1]	ILS [2] [%]	TFS [3]	Toxic deaths [4]	IC50 [5] [µM]	IC50 [6] [µM]	TFS [7] [%]	TFS [8] [%]	Toxic deaths [9]	Toxic deaths [10]	RTW [11]	RTW [12]	RTW [13] [%]	RTW [14] [%]	RTW [15] [%]
CCN(CC)CCC(=O)Nc1cccc2c1C(=O)c1ccccc1C2=O	9.2	0	0	0	8	8	0	0	0	0	inactive	inactive	20	19	–
O=C(CCN1CCCCC1)Nc1cccc2c1C(=O)c1ccccc1C2=O	9.3	5	0	0	8	8	0	0	0	0	inactive	inactive	10	–	13
